The record followed here is ChEMBL document CHEMBL1287805, “abeo-abietanes from Teucrium polium roots as protective factors against oxidative stress” (Bioorg Med Chem, 2010).

Common to all, as to type: functional
Assay [1] is described as follows: Antioxidant activity against bovine serum albumin oxidation after 60 mins. The procedure, abridged:
(§1)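 BSA (10 mg/mL) oxidised with H2O2 (1.0 mM) and FeSO4 (0.5 mM) in the presence of sample; shaken 10 min, then TCA (10.0%) precipitation at 4 °C. Pellet derivatised with DNPH (10 mM) in 2 N HCl for 1 h at room temperature, reprecipitated with cold TCA, washed, and dissolved in 6 M guanidine-HCl (pH 6.5). Protein carbonyl formation was measured.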

In assay [2] the test system is Radical scavenging activity. Description: Antioxidant activity assessed as DPPH radical scavenging activity. In a few lines: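 DPPH absorbance at 515 nm read at 30 min against a blank. Compounds tested at 37.5, 75, 125 and 250 µM in triplicate, with Trolox as standard. IC50 is the concentration giving 50% inhibition of absorbance, taken from the plotted curves.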
On the technique in general: Loss of DPPH colour is used to gauge radical scavenging.

A short description of assay [3]: Antioxidant activity against lipid peroxidation assessed as TBARS production using rape seed oil after 60 mins. In a few lines:
(§2)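 Rape seed oil emulsified with Tween-40 in Tris-HCl (0.2 M, pH 7.4). Test compound added at final 37.5, 75.0, 125.0 or 250.0 µM, then tubes held in a boiling water bath for 30 min. Absorbance read at 532 nm. Lipid peroxidation inhibition is given as percent versus a blank without compound. Triplicate.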

Assay [4] is described as follows: Antioxidant activity against pentose 2-deoxyribose oxidation at 250 uM after 60 mins by TBA method. In a few lines:
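Deoxyribose assay in KH2PO4/KOH (10.0 mM, pH 7.4) with H2O2, EDTA, FeCl3 and ascorbic acid (each 100.0 µM) plus 2-deoxyribose (2.8 mM). Compound at final 37.5–250.0 µM, incubated at 37 °C for 1 h. TBA/TCA added, heated at 90 °C for 30 min, read at 532 nm. Result is percent antioxidant capacity versus blank. Triplicate.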

A short description of assay [5]: Antioxidant activity against bovine serum albumin oxidation at 37.5 uM after 60 mins. The procedure, abridged: as §1
A short description of assay [6]: Antioxidant activity against lipid peroxidation assessed as TBARS production using rape seed oil at 250 uM after 60 mins. In a few lines:
as §2

The source made the active and inactive calls. The calls are words filed in the database; no cut-off is given here.

For the compound `C[C@H]1Cc2c(O)c3c(c(O)c2O1)[C@@]1(C)CCC(=O)C(C)(C)C1=C(O)C3=O` [TEUVINCENONE A], the Activity result in assay [1] and in assay [3] was “Dose-dependent effect” throughout. The IC50 (commonly the concentration needed to halve the response being measured) in assay [2] was 63 µM. For the same compound, the inhibition (commonly the percentage by which the read-out fell short of the control) in assay [4] was found to be 50%.

Take `Cc1cc2c(O)c3c(c(O)c2o1)[C@@]1(C)CC[C@H]2C[C@@]2(C)C1=C(O)C3=O`: the Activity result in assay [1] and in assay [3] was “Dose-dependent effect” each time. Also, the inhibition in assay [5] stood at 31%; in assay [6], 76.9%. Moreover, the IC50 in assay [2] is 55 µM. The inhibition entry in assay [4] was “inactive”.

With `C[C@@H]1Oc2c(O)c3c(c(O)c2[C@H]1O)C(=O)C(O)=C1C(C)(C)CCC[C@@]13C`, the Activity entry in assay [1] and in assay [3] was “Dose-dependent effect” in each case. Moreover, the IC50 in assay [2] came to 71 µM. In assay [4], this compound yielded an inhibition of 50%.

For the compound `C[C@@H]1Oc2c(O)c3c(c(O)c2[C@H]1O)C(=O)C(O)=C1[C@]3(C)CC[C@H]2C[C@@]12C`, the Activity result in assay [1] and in assay [3] was “Dose-dependent effect” in each case. In addition, the 50% inhibitory concentration (IC50) in assay [2] was 84 µM. Moreover, the inhibition in assay [4] came to 50%.

On to `CC1(C)CCC[C@@]2(C)C1=C(O)C(=O)c1c2c(O)c2oc(CO)cc2c1O`, for which the Activity result in assay [1] and in assay [3] was “Dose-dependent effect” in each case. In addition, the IC50 in assay [2] was determined as 120 µM. The inhibition in assay [4] amounted to 50%.

On to `Cc1cc2c(O)c3c(c(O)c2o1)[C@@]1(C)CC[C@H]2C[C@@]2(C)[C@@H]1CC3=O`, for which the Activity result in assay [1] and in assay [3] was “Dose-dependent effect” throughout. Besides, the half-inhibitory concentration (IC50) in assay [2] came out at 130 µM. For the same compound, the inhibition in assay [4] stood at 50%.

Turning to `Cc1cc2c(O)c3c(c(O)c2o1)[C@@]1(C)CCCC(C)(C)C1=C(O)C3=O`, the Activity result in assay [1] and in assay [3] was “Dose-dependent effect” each time. In addition, the concentration for half-maximal inhibition (IC50) in assay [2] is 76 µM. In addition, the inhibition entry in assay [4] is “inactive”.

Take `C[C@H]1Cc2c(O)c3c(c(O)c2O1)[C@@]1(C)CCCC(C)(C)C1=C(O)C3=O` [TEUVINCENONE B]: the Activity entry in assay [1] and in assay [3] was “Dose-dependent effect” each time. Further, the IC50 in assay [2] was 55 µM. The compound also had an inhibition in assay [4] of 50%.

For the compound `C[C@]12CC[C@H]3C[C@@]3(C)C1=C(O)C(=O)c1c2c(O)c2oc(CO)cc2c1O`, the Activity entry in assay [1] and in assay [3] was “Dose-dependent effect” throughout. The IC50 in assay [2] came out at 101 µM. In assay [4], the inhibition result is “inactive”.

With `CC1(C)CCC[C@@]2(C)C1=C(O)C(=O)c1c(O)c3c(c(O)c12)O[C@@H](CO)C3` [VILLOSIN C], the Activity entry in assay [1] and in assay [3] was “Dose-dependent effect” throughout. In addition, the half-maximal inhibitory concentration (IC50) in assay [2] was 86 µM. Besides, the inhibition in assay [4] stood at 50%.

Consider `C[C@H]1Cc2c(O)c3c(c(O)c2O1)[C@@]1(C)CC[C@H]2C[C@@]2(C)[C@@H]1CC3=O` [TEUVINCENONE D], for which the Activity result in assay [1] and in assay [3] was “Dose-dependent effect” each time. Also, the concentration for half-maximal inhibition (IC50) in assay [2] stood at 111 µM. In addition, in assay [4], the inhibition is 50%.

In the case of `C[C@H]1Cc2c(O)c3c(c(O)c2O1)[C@@]1(C)CC[C@H]2C[C@@]2(C)C1=C(O)C3=O` [TEUVINCENONE C], the Activity result in assay [1] and in assay [3] was “Dose-dependent effect” each time. In addition, in assay [2], the IC50 came to 97 µM. In addition, the inhibition in assay [4] turned out to be 50%.

`Cc1c(C)c2c(c(C)c1O)CCC(C)(C(=O)O)O2` (stereo not given) [TROLOX]: the IC50 in assay [2] was 24 µM.

For `Cc1cc2c(O)c3c(c(O)c2o1)[C@@]1(C)CCC(=O)C(C)(C)C1=C(O)C3=O`, the Activity entry in assay [1] and in assay [3] was “Dose-dependent effect” in each case. Besides, the IC50 in assay [2] turned out to be 64 µM. Moreover, the inhibition in assay [4] worked out at 50%.
